Tests used:
[1] = Time from injection to 95% recovery of the twitch response at the ED95 dose in male Rhesus monkey.; type: functional, Cercopithecidae
Summary of the method: (§1)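 Anesthetized, ventilated male rhesus monkeys received sequential iv bolus doses with extensor digitorum twitch recorded. Onset is injection to peak twitch inhibition. Duration is injection to 95% twitch recovery. Values at the ED95 were read from plots of onset or duration vs dose. Means ± SE across animals.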

[2] = Selectivity index is changes in heart rate(cv dose) to the suppression of twitch response (ED95) in male Rhesus monkey; type: functional, Cercopithecidae
Summary of the method: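 Same anesthetized male rhesus preparation, with blood pressure, heart rate and EKG recorded alongside twitch during sequential iv doses up to 6.4 mg/kg. Cardiovascular threshold dose is the dose giving ≥10% change in heart rate or mean arterial pressure. Index = mean threshold dose / mean ED95 (extensor digitorum).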

[3] = Dose required for 95% suppression of the twitch response at the extensor digitorum in male Rhesus monkey.; type: functional, Cercopithecidae
Summary of the method: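 Adult male rhesus monkeys (8–15 kg) under ketamine (5 mg/kg i.m.) and pentobarbital (2–5 mg/kg iv) induction, then N2O 60%/O2 40%/halothane 0.5–1%, ventilated, core temperature 37–38 °C. Twitch of extensor digitorum was recorded after ≥20 min stable baseline. Sequential iv bolus doses from 0.03 to 6.4 mg/kg. Per-animal ED95 came from log-probability regression of dose vs % block. Other lines give the single dose tested with its % block.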

[4] = Time from injection to peak inhibition of twitch response at the ED95 dose in male Rhesus monkey.; type: functional, Cercopithecidae; summary of the method: as §1
[5] = Time from injection to 95% recovery of twitch response at a dose of 0.4 mg/kg in male Rhesus monkey was evaluated
[6] = Time from injection to 95% recovery of twitch response at a dose of 0.2 mg/kg in male Rhesus monkey was evaluated
[7] = Time from injection to peak inhibition of twitch response at a dose of 0.2 mg/kg in male Rhesus monkey was evaluated; type: functional, Cercopithecidae
Summary of the method: (§2)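 Single iv bolus of 0.2 or 0.4 mg/kg in anesthetized, ventilated male rhesus monkeys, with extensor digitorum twitch recorded. Onset taken from injection to peak twitch inhibition at the given dose. Means ± SE, N = number of animals.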

[8] = Time from injection to peak inhibition of twitch response at a dose of 0.4 mg/kg in male Rhesus monkey was evaluated; type: functional, Cercopithecidae; summary of the method: as §2
[9] = Cercopithecidae, read-out: ED95

| Compound | Duration [1] | Selectivity index [2] | ED95 [3, 9] | Onset [4] | Duration [5] | Duration [6] | Onset [7] | Onset [8] | ED95 [3] |
| --- | --- | --- | --- | --- | --- | --- | --- | --- | --- |
| COc1cc2c(cc1OC)[C@@H](c1cc(OC)c(OC)c(OC)c1)[N@+](C)(CCCOC(=O)/C(Cl)=C/C(=O)OCCC[N@+]1(C)CCc3cc(OC)c(OC)cc3[C@H]1Cc1cc(OC)c(OC)c(OC)c1)CC2.[Cl-].[Cl-] | 3.7 min |  |  |  |  |  |  |  |  |
| COc1cc2c(cc1OC)[C@H](c1cc(OC)c(OC)c(OC)c1)[N@@+](C)(CCCOC(=O)CCCCCCCC(=O)OCCC[N@+]1(C)CCc3cc(OC)c(OC)cc3[C@H]1Cc1cc(OC)c(OC)c(OC)c1)CC2.[Cl-].[Cl-] | 9.7 min | 19 | 0.17 mg/kg | 79 s |  |  |  |  |  |
| COc1cc2c(cc1OC)C(c1cc(OC)c(OC)c(OC)c1)[N@+](C)(CCCOC(=O)/C=C/C(=O)OCCC[N@+]1(C)CCc3cc(OC)c(OC)cc3[C@H]1c1cc(OC)c(OC)c(OC)c1)CC2.[Cl-].[Cl-] (some centres not stated) | 25.5 min | 0.65 | 1.55 mg/kg | 114 s |  |  |  |  |  |
| COc1cc2c(cc1OC)[C@H](c1cc(OC)c(OC)c(OC)c1)[N@@+](C)(CCCOC(=O)/C=C(\Cl)C(=O)OCCC[N@@+]1(C)CCc3cc(OC)c(OC)cc3[C@@H]1c1cc(OC)c(OC)c(OC)c1)CC2.[Cl-].[Cl-] |  | 1.5 |  |  |  |  |  |  |  |
| COc1cc2c(cc1OC)[C@H](c1cc(OC)c(OC)c(OC)c1)[N@@+](C)(CCCOC(=O)CCCCCCC(=O)OCCC[N@+]1(C)CCc3cc(OC)c(OC)cc3[C@H]1Cc1cc(OC)c(OC)c(OC)c1)CC2.[Cl-].[Cl-] | 10.9 min | 12 | 0.067 mg/kg | 117 s |  |  |  |  |  |
| COc1cc2c(cc1OC)[C@H](c1cc(OC)c(OC)c(OC)c1)[N@@+](C)(CCCOC(=O)/C=C(\F)C(=O)OCCC[N@+]1(C)CCc3cc(OC)c(OC)c(OC)c3[C@H]1Cc1cc(OC)c(OC)c(OC)c1)CC2.[Cl-].[Cl-] | 10 min | 21 | 0.077 mg/kg | 85 s |  |  |  |  |  |
| COc1cc2c(cc1OC)C(Cc1cc(OC)c(OC)c(OC)c1)[N@+](C)(CCCOC(=O)/C(Cl)=C/C(=O)OCCC[N@+]1(C)CCc3cc(OC)c(OC)cc3[C@H]1Cc1cc(OC)c(OC)c(OC)c1)CC2.[Cl-].[Cl-] (some centres not stated) | 7.1 min | 20 | 0.079 mg/kg | 96 s |  |  |  |  |  |
| COc1cc2c(cc1OC)[C@H](c1cc(OC)c(OC)c(OC)c1)[N@@+](C)(CCCOC(=O)CCC(F)(F)C(=O)OCCC[N@+]1(C)CCc3cc(OC)c(OC)cc3[C@H]1Cc1cc(OC)c(OC)c(OC)c1)CC2.[Cl-].[Cl-] | 5.7 min |  | 0.22 mg/kg | 48 s |  |  |  |  |  |
| COc1cc(CC2c3cc4c(cc3CC[N@@+]2(C)CCCOC(=O)/C(Cl)=C/C(=O)OCCC[N@+]2(C)CCc3cc5c(cc3[C@H]2Cc2cc(OC)c(OC)c(OC)c2)OCO5)OCO4)cc(OC)c1OC.[Cl-].[Cl-] (some centres not stated) | 2.4 min | 1.3 | 0.62 mg/kg | 27 s |  |  |  |  |  |
| COc1cc2c(cc1OC)[C@H](c1cc(OC)c(OC)c(OC)c1)N(CCCOC(=O)/C=C(\Cl)C(=O)OCCC[N@+]1(C)CCc3cc(OC)c(OC)cc3[C@H]1Cc1cc(OC)c(OC)c(OC)c1)CC2.Cl.[Cl-] | 5.4 min |  | 0.87 mg/kg | 38 s |  |  |  |  |  |
| COc1cc2c(cc1OC)[C@H](c1cc(OC)c(OC)c(OC)c1)[N@@+](C)(CCCOC(=O)CC(F)(F)C(=O)OCCC[N@+]1(C)CCc3cc(OC)c(OC)cc3[C@H]1Cc1cc(OC)c(OC)c(OC)c1)CC2.[Cl-].[Cl-] | 7.3 min | 96 | 0.056 mg/kg | 78 s | 13 min | 10.3 min | 37 s | 22 s |  |
| COc1cc2c(cc1OC)C(c1cc(OC)c(OC)c(OC)c1)[N@+](C)(CCCOC(=O)/C(Cl)=C/C(=O)OCCC[N@+]1(C)CCc3cc(OC)c(OC)cc3[C@H]1c1cc(OC)c(OC)c(OC)c1)CC2.[Cl-].[Cl-] (some centres not stated) | 5.1 min | 3.6 | 1.79 mg/kg | 46 s |  |  |  |  |  |
| COc1cc2c(cc1OC)[C@H](c1cc(OC)c(OC)c(OC)c1)[N@@+](C)(CCCOC(=O)C(F)(F)CC(=O)OCCC[N@+]1(C)CCc3cc(OC)c(OC)cc3[C@H]1Cc1cc(OC)c(OC)c(OC)c1)CC2.[Cl-].[Cl-] | 4.9 min |  | 0.39 mg/kg | 26 s |  |  |  |  |  |
| COc1cc2c(cc1OC)[C@@H](c1cc(OC)c(OC)c(OC)c1)[N@+](C)(CCCOC(=O)/C=C(\Cl)C(=O)OCCC[N@+]1(C)CCc3cc(OC)c(OC)c(OC)c3[C@H]1Cc1cc(OC)c(OC)c(OC)c1)CC2 | 10 min | 24 | 0.067 mg/kg | 57 s |  |  |  |  |  |
| COc1cc2c(cc1OC)[C@H](c1cc(OC)c(OC)c(OC)c1)[N@@+](C)(CCCOC(=O)CCCCCCCCC(=O)OCCC[N@+]1(C)CCc3cc(OC)c(OC)cc3[C@H]1Cc1cc(OC)c(OC)c(OC)c1)CC2.[Cl-].[Cl-] | 13.5 min |  | 0.2 mg/kg | 110 s |  |  |  |  |  |
| COc1cc2c(cc1OC)[C@H](c1cc(OC)c(OC)c(OC)c1)[N@@+](C)(CCCOC(=O)CC(F)(F)C(=O)OCCC[N@+]1(C)CCc3cc(OC)c(OC)c(OC)c3[C@H]1Cc1cc(OC)c(OC)c(OC)c1)CC2.[Cl-].[Cl-] | 14 min | 60 | 0.04 mg/kg | 217 s |  |  |  |  |  |
| COc1cc2c(cc1OC)[C@H](c1cc(OC)c(OC)c(OC)c1)[N@@+](C)(CCCOC(=O)/C=C(\F)C(=O)OCCC[N@+]1(C)CCc3cc(OC)c(OC)cc3[C@H]1Cc1cc(OC)c(OC)c(OC)c1)CC2.[Cl-].[Cl-] | 4.4 min | 37 | 0.137 mg/kg | 66 s |  |  |  |  |  |
| COc1cc2c(cc1OC)[C@H](c1cc(OC)c(OC)c(OC)c1)[N@@+](C)(CCCOC(=O)CCCCC(=O)OCCC[N@+]1(C)CCc3cc(OC)c(OC)cc3[C@H]1Cc1cc(OC)c(OC)c(OC)c1)CC2.[Cl-].[Cl-] | 13 min |  | 0.136 mg/kg | 75 s |  |  |  |  |  |
| COc1cc2c(cc1OC)[C@@H](Cc1cc(OC)c(OC)c(OC)c1)[N@+](C)(CCCOC(=O)/C(Cl)=C/C(=O)OCCC[N@+]13CCc4cc(OC)c(OC)cc4[C@H]1c1cc(OC)c(OC)cc1CC3)CC2.[Cl-].[Cl-] | 5.2 min | 5 | 0.078 mg/kg | 94 s |  |  |  |  |  |
| COc1ccc([C@@H]2c3cc(OC)c(OC)cc3CC[N@@+]2(C)CCCOC(=O)CC(F)(F)C(=O)OCCC[N@+]2(C)CCc3cc(OC)c(OC)cc3[C@H]2Cc2cc(OC)c(OC)c(OC)c2)cc1OC.[Cl-].[Cl-] | 3.9 min |  | 0.06 mg/kg | 55 s |  |  |  |  |  |
| COc1cc2c(cc1OC)[C@H](c1cc(OC)c(OC)c(OC)c1)[N@@+](C)(CCCOC(=O)/C=C(\Cl)C(=O)OCCC[N@+]13CCc4cc(OC)c(OC)c(OC)c4[C@H]1Cc1cc(OC)c(OC)c(OC)c1C3)CC2.[Cl-].[Cl-] | 4.5 min |  | 0.8 mg/kg | 28 s |  |  |  |  |  |
| COc1cc2c(cc1OC)[C@@H](c1cc(OC)c(OC)c(OC)c1)[N@+](C)(CCCOC(=O)/C=C(\Cl)C(=O)OCCC[N@+]1(C)CCc3cc(OC)c(OC)c(OC)c3[C@H]1Cc1cc(OC)c(OC)c(OC)c1)CC2.[Cl-].[Cl-] | 9.9 min | 15 | 0.053 mg/kg | 113 s |  |  |  |  |  |
| COc1ccc([C@H]2c3cc(OC)c(OC)cc3CC[N@+]2(C)CCCOC(=O)/C=C(\Cl)C(=O)OCCC[N@+]2(C)CCc3cc(OC)c(OC)cc3[C@H]2Cc2cc(OC)c(OC)c(OC)c2)cc1.[Cl-].[Cl-] | 7.4 min | 6 | 0.136 mg/kg | 69 s |  |  |  |  |  |
| COc1cc2c(cc1OC)[C@H](c1ccc(F)c(F)c1)[N@@+](C)(CCCOC(=O)/C=C(\Cl)C(=O)OCCC[N@+]1(C)CCc3cc(OC)c(OC)cc3[C@H]1Cc1cc(OC)c(OC)c(OC)c1)CC2.[Cl-].[Cl-] | 4.7 min | 18 | 0.09 mg/kg | 72 s |  |  |  |  |  |
| COc1cc2c(cc1OC)[C@H](c1cc(OC)c(OC)c(OC)c1)[N@@+](C)(CCCOC(=O)/C=C(\Cl)C(=O)OCCC[N@+]1(C)CCc3cc(OC)c(OC)cc3[C@H]1Cc1cc(OC)c(OC)c(OC)c1)CC2.[Cl-].[Cl-] (stereo in doubt; 24a) [GANTACURIUM CHLORIDE] |  | 57 |  |  |  |  |  |  | 0.063 mg/kg |
| COc1cc2c(cc1OC)[C@H](c1cc(OC)c(OC)c(OC)c1)[N@@+](C)(CCCOC(=O)/C=C(\Cl)C(=O)OCCC[N@+]1(C)CCc3cc(OC)c(OC)cc3[C@H]1Cc1cc(OC)c(OC)c(OC)c1)CC2.[Cl-].[Cl-] (stereo in doubt; 24a/24b) [GANTACURIUM CHLORIDE] |  | 27 |  |  |  |  |  |  | 0.163 mg/kg |
| COc1cc2c(cc1OC)[C@@H](Cc1cc(OC)c(OC)c(OC)c1)[N+](C)(CCCOC(=O)CC/C=C/CCC(=O)OCCC[N+]1(C)CCc3cc(OC)c(OC)cc3[C@H]1Cc1cc(OC)c(OC)c(OC)c1)CC2.[Cl-].[Cl-] (some centres not stated) [MIVACURIUM CHLORIDE] |  | 24 |  |  |  |  |  |  |  |

— ChEMBL document CHEMBL1145796, “Neuromuscular blocking activity and therapeutic potential of mixed-tetrahydroisoquinolinium halofumarates and halosuccinates in rhesus monkeys” (2003)
